Source: PubChem BioAssay
Compounds with a hit are over-represented: about 6.8% of the library has one in this group of screens.
HSF-1 act = increases HSF-1 driven luciferase reporter signal | NIH3T3-HGL HSF-1 luciferase reporter, MG132, 8 h; 100% = twice DMSO control signal | activation, % at 9 µM | 1.7% of 300,000 active | AID 504408;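 active means mean replicate activation of at least 50% with a set share of replicates each reaching 50%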;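 further: 0% = median of the neutral control wells and 100% = twice that signal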
core dimer inh = blocks dimerization of HCV core protein | AID 1899 | TR-FRET GST/Flag-core106 dimerization, 1536-well | inhibition, % at 5 µM | 0.33% of 300,000 active;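 active means inhibition above the mean of all tested compounds plus 3 SD, set per screening campaign, cut at about 45% in these data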
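Test system: GST/Flag-tagged HCV core106 proteins; Medium: KF-containing HEPES buffer, pH 7.45, DTT, CHAPS, BSA; Times: compound-protein-antibody incubation 4 h at 22.5 °C; Detection: TR-FRET 671 and 617 nm emission; Benchmarks: wells lacking GST-core106 and wells with excess unlabelled core106.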
PHOSPHO1 inh = inhibitors of human PHOSPHO1 phosphatase. recombinant PHOSPHO1, absorbance phosphatase assay. inhibition, % at 13.3 µM. Q8TCT1. 1.1% of 290,000 active; in the data active means inhibition above about 60%
Target sequence (Q8TCT1 whole entry, looked up): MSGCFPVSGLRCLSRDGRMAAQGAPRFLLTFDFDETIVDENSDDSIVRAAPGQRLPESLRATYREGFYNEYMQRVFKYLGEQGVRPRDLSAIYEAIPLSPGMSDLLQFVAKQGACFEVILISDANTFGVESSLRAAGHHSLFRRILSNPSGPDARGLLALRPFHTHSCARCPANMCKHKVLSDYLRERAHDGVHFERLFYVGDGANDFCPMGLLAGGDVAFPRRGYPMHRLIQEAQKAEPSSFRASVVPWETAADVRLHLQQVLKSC
AI-2 QS modul = modulators of Vibrio harveyi AI-2 quorum sensing system; Vibrio harveyi JMH597 AI-2 luminescence/OD600 ratio, 9 h; stronger effect = lower value; strain lacks LuxN and CqsS sensors; 0 = neutral-control median; activity change, % at 7.5 µM; 0.4% of 300,000 active; in the data active means activity change below about -75%, passing the limit was not always enough;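 further: luminescence divided by OD600 gain over 9 h not by final OD600 alone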
ALR inh = inhibitors of human sulfhydryl oxidase ALR; purified ALR, DTT oxidation, H2O2 HRP-luminol luminescence; inhibition, % (concentration not given with the values); 3.8% of 290,000 active; AID 485317;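 active means mean replicate inhibition above about 79%, with every replicate also reaching it, limit read from the data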
Target sequence (P55789 whole entry, looked up): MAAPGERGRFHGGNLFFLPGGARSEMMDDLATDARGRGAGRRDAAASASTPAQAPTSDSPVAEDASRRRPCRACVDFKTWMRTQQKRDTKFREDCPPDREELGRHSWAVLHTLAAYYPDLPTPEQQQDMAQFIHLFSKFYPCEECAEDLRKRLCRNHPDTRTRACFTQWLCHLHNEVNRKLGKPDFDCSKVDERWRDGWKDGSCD
HSF1 inh = HSF1 inhibition; NIH3T3-HGL HSE-luciferase, MG132-induced, luminescence 8 h; stronger effect = lower value; activity change, negative = inhibition, % at 7.5 µM (by protocol); 0.77% of 300,000 active; AID 2098;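 active means more than half of replicate wells show activity change below -50%, luminescence cut by over half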;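 further: luciferase reports HSF-1 transcriptional activity via heat shock element; 0% = median of DMSO wells and -100% = zero luminescence signal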
* marks the source's active call; other numbers are inactive results; . = not tested or not shown.

SMILES	HSF-1 act	core dimer inh	PHOSPHO1 inh	AI-2 QS modul	ALR inh	HSF1 inh
O=C(NCCCN1CCCC1)c1ccc2c(c1)N(Cc1ccccc1)CCS2	-4.5	0.5	23.9	14.5	99.3*	-2.1
COc1cccc(-n2nc3c(=S)[nH]nc(C)c3c2C)c1	-3.6	18.9	60.3*	10.2	-3.4	-8.4
Cc1ccc(-c2cc(C(=O)NC3=NCCS3)c3ccccc3n2)cc1C	7.5	2.3	-5.8	74.6	89.9*	18.9
O=S(=O)(Cc1ccccc1)Nc1ccccc1	-1.0	-11.4	.	12.0	-5.8	-0.5
O=C(NCC(c1cccnc1)N1CCN(c2ccccc2)CC1)c1ccc2c(c1)OCO2 (stereo not drawn)	-11.1	9.6	-10.2	21.7	99.0*	0.9
CN(CCNC(=O)c1cccc(N2CCCC2=O)c1)Cc1ccccc1	-8.9	-3.5	-6.8	28.2	-3.4	3.4
CC1(C)OC(c2ccccc2)=C/C(=C/C=N/NC(=O)c2ccncc2)O1	-4.8	-8.8	10.2	42.2	98.1*	2.5
O=C(N/N=C/c1cccc(OCc2ccccc2)c1)c1cccs1	44.2	1.9	29.8	-5.7	-0.8	10.1
O=S(=O)(Nc1ccc2c(c1)OCO2)c1ccc(F)c(F)c1	.	.	.	.	88.4*	.
Cc1cccc(OCC(=O)Nc2ccc(C(=O)NCC(C)C)cc2)c1	-9.9	-9.8	-8.8	15.3	4.4	-8.2
N#CC1=C(N)NC(SCC(=O)Nc2ccccc2)=C(C#N)C12CCCCC2	71.2*	4.3	3.4	15.3	70.5	39.9
Cc1ccc(NC(=O)COC(=O)c2ccc([N+](=O)[O-])s2)c(C)c1	6.6	5.8	-5.8	19.1	-17.9	-1.8
Cc1ccc(NC2CCCCC2NS(=O)(=O)c2ccc(Cl)cc2)cc1 (stereo not drawn)	17.9	11.7	-1.8	-2.2	73.1	0.7
CCn1c(=O)c(=O)n(CC)c2cc(S(=O)(=O)Nc3cc(C)ccc3C)ccc21	-2.7	3.2	18.5	7.1	-0.1	-3.7
COC(=O)c1cccc(Nc2c3c(nc4ccccc24)CCC3)c1	24.3	.	27.3	12.6	.	2.1
CC(=O)N(Cc1cccnc1)c1cccc(-c2nc3ccccc3s2)c1	-5.6	2.8	65.6*	8.2	.	-1.3
O=c1c(=Nc2ccccc2O)c(=O)c2ccccc12	55.1*	-22.7	29.5	22.7	-13.8	20.0
Cc1ccc(C(=O)OCc2cc3ccccc3[nH]c2=O)cc1	-3.4	0.1	-3.0	5.8	-1.4	4.9
Cc1c(C(=O)OCc2nc3ccsc3c(=O)[nH]2)oc2ccccc12	.	.	.	.	1.6	.
c1ccc2c(Nc3ccc4c(c3)OCCO4)c3c(nc2c1)CCCC3	27.0	6.2	-3.9	8.8	90.1*	17.3
Cc1cccc(NC(=S)NNC(=O)c2csc(C)c2)c1	38.7	-3.3	4.5	10.4	84.6*	19.8
Cc1cc(C)n(C(C)CNS(=O)(=O)c2ccc(C)c(C)c2)n1 (stereo not drawn)	3.6	1.0	47.4	27.9	.	-2.3
C=CCCC(=O)Nc1nc(C)c(-c2csc(Nc3ccc(Cl)cc3Cl)n2)s1	2.8	0.4	42.7	13.1	-8.1	-1.5
N#C/C(=C\C=C\c1ccccc1[N+](=O)[O-])C(=O)NCc1ccccc1	94.2*	11.8	-1.0	-4.8	.	56.1
Nc1c(C(=O)O)ccc2c1C(=O)c1ccccc1C2=O	-5.0	-37.7	6.6	54.0	-3.1	2.0
SMILES	HSF-1 act	core dimer inh	PHOSPHO1 inh	AI-2 QS modul	ALR inh	HSF1 inh
Cc1cccc(N2CCN(C(=O)CCNS(=O)(=O)c3ccc4c(c3)oc(=O)n4C)CC2)c1C	2.1	12.4	62.9*	34.5	-3.0	2.1
O=C(CSc1nnc(-c2cccs2)o1)N1CCCc2ccccc21	68.0*	5.3	0.9	2.6	0.2	17.1
CN(C)c1ccc(-n2cc3c(=O)n(C)c(=O)n(C)c3c2)cc1	-11.2	-20.5	27.7	19.2	98.5*	2.8
Cc1cc(C)n(-c2ccc(Oc3ccccc3)c(S(=O)(=O)O)c2)n1	-12.0	0.5	-3.0	18.9	8.3	-1.3
NC(=O)c1ccc(NC(=O)COC(=O)c2ccc(Br)o2)cc1	.	.	.	.	-0.4	.
CCOc1ccc(C(=O)COC(=O)c2nc3nccc(C)n3n2)cc1	.	.	.	.	-15.5	.
COc1ccc2[nH]c(C)c(C(=O)CN(C)CC3OCCO3)c2c1	21.5	0.0	17.7	17.0	-12.5	-6.3
COc1cc(/C=N/NC(=O)c2cc(-c3ccc4c(c3)OCO4)n[nH]2)ccc1O	12.4	0.2	14.1	96.4	90.9*	7.1
